Results as given in ChEMBL document CHEMBL3813699, “Structure-Activity Relationships of a Diverse Class of Halogenated Phenazines That Targets Persistent, Antibiotic-Tolerant Bacterial Biofilms and Mycobacterium tuberculosis” (J Med Chem, 2016).
≈ marks a conversion by molar mass, not a printed value. Calls of active or inactive are those of the source. No cut-off for these calls is given here.

Experiments:
Staphylococcus aureus [1] = assay: Antibiofilm activity against methicillin-resistant Staphylococcus aureus isolate 2 assessed as biofilm eradication incubated for 24 hrs by CBD assay; assay type: functional; details: for MBC: Staphylococcus aureus, isolate 2, 24 h
Summary of the method: (§1)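 Calgary Biofilm Device: pegs inoculated with mid-log culture diluted 1,000-fold in TSB + 0.5% glucose, 24 h 37 °C; washed pegs challenged with 2-fold dilutions 24 h 37 °C; pegs moved to fresh TSBG 24 h; MBEC = lowest concentration leaving no turbidity; 2–6 independent experiments.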

Staphylococcus aureus [2] = assay: Antibacterial activity against methicillin-resistant Staphylococcus aureus clinical isolate 2 incubated for 16 hrs by broth microdilution method; assay type: functional; details: isolate 2, 16 h
[3] = system: Mycobacterium tuberculosis; assay: Antibacterial activity against Mycobacterium tuberculosis H37Ra ATCC 25177 after 7 days by two-fold serial dilution method; assay type: functional; details: H37Ra ATCC 25177, 168 h
HeLa [4] = assay: Cytotoxicity against human HeLa cells assessed as cell death at 50 uM after 24 hrs by LDH release assay; assay type: cell-based
Summary of the method: (§2)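 HeLa in DMEM + 10% FBS, 37 °C 5% CO2, at 70–80% confluence treated with 25, 50, 100 µM for 24 h; DMSO vehicle; Triton X-100 2% v/v max-LDH control, medium-only negative; supernatant with LDH reaction mix 30 min room temperature, stopped, absorbance 490 nm.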

[5] = system: Staphylococcus epidermidis; assay: Antibacterial activity against methicillin-resistant Staphylococcus epidermidis ATCC 35984 assessed as biofilm eradication incubated for 24 hrs by CBD assay; assay type: functional; details: for MBC: Staphylococcus epidermidis, ATCC 35984, 24 h; summary of the method: as §1
Staphylococcus aureus [6] = assay: Antibacterial activity against methicillin-resistant Staphylococcus aureus BAA-1707 incubated for 16 to 18 hrs by broth microdilution method; assay type: functional
[7] = system: Staphylococcus epidermidis; assay: Antibacterial activity against Staphylococcus epidermidis ATCC 12228 incubated for 16 to 18 hrs by broth microdilution method; assay type: functional
HeLa [8] = assay: Cytotoxicity against human HeLa cells assessed as induction of cell death at 100 uM after 24 hrs by LDH release assay; assay type: cell-based; summary of the method: as §2
Enterococcus faecium [9] = assay: Antibacterial activity against vancomycin-resistant Enterococcus faecium ATCC 700221 incubated for 16 to 18 hrs by broth microdilution method; assay type: functional
Enterococcus faecium [10] = assay: Antibiofilm activity against […]-resistant Enterococcus faecium ATCC 700221 assessed as biofilm eradication incubated for 24 hrs by CBD assay; assay type: functional; details: for MBC: Enterococcus faecium, ATCC 700221, 24 h; summary of the method: as §1
HeLa [11] = assay: Cytotoxicity against human HeLa cells after 24 hrs by LDH release assay; assay type: cell-based; summary of the method: as §2
[12] = Induction of hemolysis in human RBC at 200 uM incubated for 1 hr; assay type: cell-based, Erythrocyte; details: red blood cells, read-out: Activity
Summary of the method: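 Human RBCs (EDTA), washed three times in Tris-buffered saline pH 7.2; 2% hRBC with compound at final 200 µM, 1 h 37 °C; supernatant OD405; % hemolysis relative to DMSO (0%) and Triton X (100%).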

[13] = system: Staphylococcus epidermidis; assay: Antibiofilm activity against methicillin-resistant Staphylococcus epidermidis ATCC 35984 assessed as reduction in persister cells level within biofilms MBEC incubated for 24 hrs by CBD assay; assay type: functional; design: scale not given: the % may be the effect or the level left
Summary of the method: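 After CBD challenge and recovery, pegs sonicated 30 min in PBS and plated to count viable biofilm cells (CFU/mL) at and below MBEC.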

Staphylococcus aureus [14] = assay: Antibacterial activity against methicillin-resistant Staphylococcus aureus BAA-44 incubated for 16 to 18 hrs by broth microdilution method; assay type: functional
Staphylococcus aureus [15] = assay: Antibacterial activity against methicillin-resistant Staphylococcus aureus clinical isolate 2 incubated for 16 hrs by broth microdilution method in presence of Cu2+; assay type: functional; details: isolate 2, 16 h
[16] = system: Staphylococcus epidermidis; assay: Antibacterial activity against methicillin-resistant Staphylococcus epidermidis ATCC 35984 incubated for 16 to 18 hrs by broth microdilution method; assay type: functional
[17] = system: Staphylococcus epidermidis; assay: Antibiofilm activity against methicillin-resistant Staphylococcus epidermidis ATCC 35984 assessed as biofilm eradication at 0.1 to 10 uM incubated for 24 hrs by live/dead staining-based fluorescence microscopic analysis; assay type: functional, organism-based
Summary of the method: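 MRSE 35984 mid-log culture diluted 1:1,000, biofilm grown 24 h at 37 °C on glass dish, saline wash, treated in fresh media 0.1, 1, 10 µM for 24 h at 37 °C; DMSO negative control; Live/Dead stain 15 min dark, paraformaldehyde fixed, fluorescence microscopy.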

Staphylococcus aureus [18] = assay: Antibacterial activity against methicillin-resistant Staphylococcus aureus clinical isolate 2 incubated for 16 to 18 hrs by broth microdilution method; assay type: functional
[19] = Aqueous solubility of compound in media after 16 hrs; assay type: physicochemical
Staphylococcus aureus [20] = assay: Antibiofilm activity against methicillin-resistant Staphylococcus aureus BAA-1707 assessed as biofilm eradication incubated for 24 hrs by CBD assay; assay type: functional; details: for MBC: Staphylococcus aureus, BAA-1707, 24 h; summary of the method: as §1
Staphylococcus aureus [21] = assay: Antibiofilm activity against methicillin-resistant Staphylococcus aureus BAA-44 assessed as biofilm eradication incubated for 24 hrs by CBD assay; assay type: functional; details: for MBC: Staphylococcus aureus, BAA-44, 24 h; summary of the method: as §1
Staphylococcus aureus [22] = assay: Antibacterial activity against methicillin-resistant Staphylococcus aureus clinical isolate 2 incubated for 16 hrs by broth microdilution method in presence of Fe2+; assay type: functional; details: isolate 2, 16 h
Staphylococcus aureus [23] = assay: Ratio of MBEC to MBC for methicillin-resistant Staphylococcus aureus clinical isolate 2 biofilm eradication; assay type: functional
Summary of the method: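 From the same CBD challenge plate, MBC taken by subculturing 20 µL into 180 µL TSBG overnight at 37 °C (no turbidity); MBEC from recovered pegs in fresh TSBG 24 h; ratio MBEC:MBC against MRSA-2.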

Staphylococcus aureus [24] = assay: Antibacterial activity against methicillin-resistant Staphylococcus aureus clinical isolate 2 incubated for 16 hrs by broth microdilution method in presence of tiron; assay type: functional; details: isolate 2, 16 h
[25] = Metal chelating activity assessed as insoluble Cu2+-compound complex formation by UV-vis spectroscopic analysis; assay type: physicochemical
Summary of the method: (§3)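 UV-vis monitoring after adding 0.5 equivalents CuSO4 or ammonium iron(II) sulfate to stirred 10 mM ligand in DMSO; Cu stoichiometry from free ligand remaining after 2 h room-temperature stirring with varying CuSO4 in methanol, filtered, redissolved in DMSO, A440 against calibration curve.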

[26] = Metal chelating activity assessed as soluble Fe2+-compound complex formation by UV-vis spectroscopic analysis; assay type: physicochemical; summary of the method: as §3
Staphylococcus aureus [27] = assay: Antibacterial activity against methicillin-resistant Staphylococcus aureus clinical isolate 2 incubated for 16 hrs by broth microdilution method in presence of ascorbic acid; assay type: functional, organism-based
[28] = system: Staphylococcus epidermidis; assay: Antibacterial activity against Staphylococcus epidermidis ATCC 12228 incubated for 16 to 20 hrs by broth microdilution method; assay type: functional
Staphylococcus aureus [29] = assay: Antibacterial activity against Staphylococcus aureus ATCC 25923 incubated for 16 to 20 hrs by broth microdilution method; assay type: functional
Staphylococcus aureus [30] = assay: Antibacterial activity against methicillin-resistant Staphylococcus aureus clinical isolate 2 incubated for 16 hrs by broth microdilution method in presence of MnTBAP; assay type: functional, organism-based
Staphylococcus aureus [31] = assay: Antibacterial activity against methicillin-resistant Staphylococcus aureus clinical isolate 2 incubated for 16 hrs by broth microdilution method in presence of thiourea; assay type: functional, organism-based

| SMILES | MBEC (Staphylococcus aureus [1]) [µM] | MBC (Staphylococcus aureus [1]) [µM] | MIC [3] [µM] | MBEC [5] [µM] | MBC [5] [µM] | MIC (Staphylococcus aureus [6]) [µM] | MIC [7] [µM] | MIC (Enterococcus faecium [9]) [µM] | MBEC (Enterococcus faecium [10]) [µM] | MBC (Enterococcus faecium [10]) [µM] | IC50 (HeLa [11]) [µM] | hemolysis at 1 h, 200 µM [12] [%] | MIC (Staphylococcus aureus [14]) [µM] | MIC (Staphylococcus aureus [15]) [µM] | MIC [16] [µM] | MIC (Staphylococcus aureus [18]) [µM] | MBEC (Staphylococcus aureus [20]) [µM] | MBC (Staphylococcus aureus [20]) [µM] | MIC (Staphylococcus aureus [22]) [µM] | also measured |
| --- | --- | --- | --- | --- | --- | --- | --- | --- | --- | --- | --- | --- | --- | --- | --- | --- | --- | --- | --- | --- |
| Oc1c(Br)cc(I)c2nc3cc(Cl)c(Cl)cc3nc12 | 9.38 | 3.13 (≈ 1.47 µg/mL) | 12.5 (≈ 5.87 µg/mL) | 2.35 | 1.56 (≈ 0.733 µg/mL) | 0.3 (≈ 0.141 µg/mL) | 0.1 (≈ 0.047 µg/mL) | 0.1 (≈ 0.047 µg/mL) | 0.2 | 0.2 (≈ 0.094 µg/mL) | > 50 | 2.7 | 3.13 (≈ 1.47 µg/mL) | 100 | 3.13 (≈ 1.47 µg/mL) | 3.13 (≈ 1.47 µg/mL) | – | – | – | MIC (Staphylococcus aureus [2]): 6.25 µM (≈ 2.94 µg/mL); Activity (HeLa [4]): Non-toxic; Activity (HeLa [8]): 70%; Activity [13]: >99.99%; Activity [17]: Active; solubility at 16 h [19]: 200 µM (≈ 94 µg/mL) |
| Oc1c(Br)cc(I)c2nc3ccccc3nc12 | 62.5 | 31.3 (≈ 12.6 µg/mL) | – | 188 | 11.7 (≈ 4.69 µg/mL) | – | – | 6.25 (≈ 2.51 µg/mL) | 5.9 | 3 (≈ 1.2 µg/mL) | > 100 | 2.9 | – | 50 | – | – | 93.8 | 23.5 (≈ 9.42 µg/mL) | 6.25 | MBEC (Staphylococcus aureus [21]): 93.8 µM; MBC (Staphylococcus aureus [21]): 46.9 µM (≈ 18.8 µg/mL) |
| C[C@H]1c2cccc(O)c2C(=O)C2=C(O)[C@]3(O)C(=O)C(C(N)=O)=C(O)[C@@H](N(C)C)[C@@H]3[C@@H](O)[C@@H]21.O [DOXYCYCLINE] | 46.9 | 2 | – | – | – | – | – | – | – | – | – | – | – | – | – | – | – | – | – | Ratio (Staphylococcus aureus [23]): >23 |
| Oc1ccc(Br)c2nc3cc(Br)c(Br)cc3nc12 | >200 | > 200 | – | >200 | > 200 | 0.56 (≈ 0.242 µg/mL) | – | 6.25 (≈ 2.71 µg/mL) | >200 | > 200 | – | ≤ 1 | 1.56 (≈ 0.675 µg/mL) | > 100 | 3.13 (≈ 1.35 µg/mL) | 1.56 (≈ 0.675 µg/mL) | – | – | 25 | MIC (Staphylococcus aureus [2]): 12.5 µM (≈ 5.41 µg/mL); MIC (Staphylococcus aureus [24]): 0.1 µM |
| CO[C@H]1/C=C/O[C@@]2(C)Oc3c(C)c(O)c4c(O)c(c(/C=N/N5CCN(C)CC5)c(O)c4c3C2=O)NC(=O)/C(C)=C\C=C\[C@H](C)[C@H](O)[C@@H](C)[C@@H](O)[C@@H](C)[C@H](OC(C)=O)[C@@H]1C [RIFAMPIN] | 46.9 | 2 (≈ 1.65 µg/mL) | – | 15.6 | 3 (≈ 2.47 µg/mL) | – | 0.1 (≈ 0.0823 µg/mL) | – | – | – | – | – | – | – | 0.1 (≈ 0.0823 µg/mL) | 0.1 (≈ 0.0823 µg/mL) | – | – | – | Ratio (Staphylococcus aureus [23]): >23 |
| Oc1c(Br)cc(Br)c2nc3cc(Cl)c(Cl)cc3nc12 | – | – | 6.25 (≈ 2.64 µg/mL) | – | – | 25 (≈ 10.6 µg/mL) | 0.08 (≈ 0.0338 µg/mL) | 0.39 (≈ 0.165 µg/mL) | 0.39 | 0.39 (≈ 0.165 µg/mL) | > 100 | ≤ 1 | 50 (≈ 21.1 µg/mL) | – | 0.3 (≈ 0.127 µg/mL) | – | 12.5 | 6.25 (≈ 2.64 µg/mL) | – | Activity [13]: >99.99% |
| Oc1c(Br)cc(Br)c2nc3ccccc3nc12 | 93.8 | 15.6 (≈ 5.52 µg/mL) | 25 (≈ 8.85 µg/mL) | 250 | 23.5 (≈ 8.32 µg/mL) | – | – | 6.25 (≈ 2.21 µg/mL) | – | – | > 100 | ≤ 1 | – | 75 | – | – | 375 | 62.5 (≈ 22.1 µg/mL) | 3.13 | Activity [25]: Active; Activity [26]: Active; Activity (Staphylococcus aureus [27]): Active; MIC [28]: 0.27 mg/L (≈ 0.763 µM); MIC (Staphylococcus aureus [29]): 0.78 µM (≈ 0.276 µg/mL); MBEC (Staphylococcus aureus [21]): 188 µM; MBC (Staphylococcus aureus [21]): 62.5 µM (≈ 22.1 µg/mL); Activity (Staphylococcus aureus [30]): Active; Activity (Staphylococcus aureus [31]): Active |
